Converted amounts (≈) assume the structure as drawn. The source made the active and inactive calls. The calls are words filed in the database; no cut-off is given here.

In ChEMBL document CHEMBL4229322, “Antibacterial Paramagnetic Quinones from Actinoallomurus” (2017) one finds MIC data, which are given here for five molecules.

Assay type in all cases: functional
Assay [1] concerns Escherichia coli. In words: Antimicrobial activity against delta-tolC containing Escherichia coli L4242 by broth microdilution method. (In general: Dilution methods test growth across graded concentrations, often in twofold steps.)
Assay [2] has as its system Stenotrophomonas maltophilia. Kind of assay: Antimicrobial activity against Stenotrophomonas maltophilia L3030 by broth microdilution method.
Assay [3] has as its system Mycolicibacterium smegmatis. In words: Antimicrobial activity against Mycobacterium smegmatis str. MC2 155 by broth microdilution method.
The subject of the next assay is Haemophilus influenzae. In words: Antimicrobial activity against Haemophilus influenzae L3296 by broth microdilution method.
In a further assay the test system is Acinetobacter baumannii. In words: Antimicrobial activity against Acinetobacter baumannii ATCC 13637 by broth microdilution method.
In assay [4] the test system is Escherichia coli. In words: Antimicrobial activity against Escherichia coli ATCC 25922 by broth microdilution method.
In the next assay the test system is Moraxella catarrhalis. In words: Antimicrobial activity against Moraxella catarrhalis L3292 by broth microdilution method.
In assay [5] the test system is Escherichia coli. In words: Antimicrobial activity against hyperpermeable Escherichia coli G1640 by broth microdilution method.
The next assay has as its system Cutibacterium acnes. Kind of assay: Antimicrobial activity against Propionibacterium acnes ATCC 25476 by broth microdilution method.
Another assay has as its system Clostridioides difficile. Kind of assay: Antimicrobial activity against Clostridium difficile L4013 by broth microdilution method.
Assay [6] concerns Staphylococcus haemolyticus. In words: Antimicrobial activity against methicillin-sensitive Staphylococcus haemolyticus L1729 by broth microdilution method.
In assay [7] the test system is Lactobacillus delbrueckii. In words: Antimicrobial activity against Lactobacillus delbrueckii ATCC 4797 by broth microdilution method.
In assay [8] the test system is Staphylococcus aureus. Kind of assay: Antimicrobial activity against glycopeptide-intermediate resistant Staphylococcus aureus L3798 by broth microdilution method. Summed up: (§1)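 CLSI broth microdilution in Müller Hinton broth containing 20 mg/L CaCl2 and 10 mg/L MgCl2. Clinical isolates inoculated at 5 × 10^5 cfu/mL and incubated at 37 °C for 20−24 h. MIC read as the lowest inhibiting concentration.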

Assay [9] concerns Enterococcus faecium. In words: Antimicrobial activity against VanA expressing Enterococcus faecium L569 by broth microdilution method.
Another assay has as its system Bacteroides fragilis. In words: Antimicrobial activity against Bacteroides fragilis ATCC 25285 by broth microdilution method.
For assay [10], the system named is Streptococcus pyogenes. Kind of assay: Antimicrobial activity against Streptococcus pyogenes ATCC BAA 1402 by broth microdilution method.
The subject of assay [11] is Staphylococcus aureus. Kind of assay: Antimicrobial activity against methicillin-resistant Staphylococcus aureus L1400 by broth microdilution method. Summed up: as §1
In assay [12] the test system is Streptococcus pyogenes. In words: Antimicrobial activity against Streptococcus pyogenes L49 by broth microdilution method.
The subject of assay [13] is Staphylococcus aureus. In words: Antimicrobial activity against methicillin-sensitive Staphylococcus aureus ATCC 6538P by broth microdilution method.
For assay [14], the system named is Enterococcus faecium. In words: Antimicrobial activity against VanS expressing Enterococcus faecium L568 by broth microdilution method.
In assay [15] the test system is Staphylococcus aureus. Kind of assay: Antimicrobial activity against glycopeptide-intermediate resistant Staphylococcus aureus L3797 by broth microdilution method. Summed up: as §1
In assay [16] the test system is Staphylococcus haemolyticus. In words: Antimicrobial activity against methicillin-resistant Staphylococcus haemolyticus L1730 by broth microdilution method. A digest of the protocol:
as §1

A further assay relates to Pseudomonas aeruginosa. Kind of assay: Antimicrobial activity against Pseudomonas aeruginosa ATCC 27853 by broth microdilution method.
Assay [17] has as its system Streptococcus pyogenes. In words: Antimicrobial activity against Streptococcus pyogenes ATCC BAA 1407 by broth microdilution method.

For GENTAMICIN, the MIC with Escherichia coli [1] turned out to be 0.25 µg/mL; in [2] it was 64 µg/mL; in [3] it was 16 µg/mL; in the assay with Haemophilus influenzae it was 128 µg/mL; in the assay with Acinetobacter baumannii, 0.125 µg/mL; against Escherichia coli [4] it was 0.25 µg/mL. Moreover, the MIC in the assay with Moraxella catarrhalis and against Escherichia coli [5] was 0.25 µg/mL in each case.

With `CNc1cc(=O)c2c(O)c3c(=O)c4c5c(c(OC)cc4c(=O)c3cc2c1=O)C(=O)OC5`, the MIC entry (in the assay on Cutibacterium acnes; in the assay with Escherichia coli [1]; with Clostridioides difficile; in assay [6]; in assay [2]; in assay [7]) was “Active” each time. Also, the MIC result (in the assay on Staphylococcus aureus [8]; in assay [3]; in the assay on Enterococcus faecium [9]; in the assay on Bacteroides fragilis; in the assay with Haemophilus influenzae; with Streptococcus pyogenes [10]) was “Active” throughout. The MIC result in the assay with Staphylococcus aureus [11], in the assay with Acinetobacter baumannii, in the assay with Streptococcus pyogenes [12], in the assay with Staphylococcus aureus [13], with Enterococcus faecium [14] and in the assay on Escherichia coli [4] was “Active” each time. Also, the MIC entry (in the assay on Staphylococcus aureus [15]; in assay [16]; with Moraxella catarrhalis; in the assay on Pseudomonas aeruginosa; with Streptococcus pyogenes [17]; in the assay with Escherichia coli [5]) was “Active” throughout.

For `O=C1OCc2c1c(O)cc1c(=O)c3cc4c(=O)c(O)cc(=O)c4c(O)c3c(=O)c21`, the MIC is more than 16 µg/mL against Cutibacterium acnes; more than 16 µg/mL in the assay with Escherichia coli [1]; more than 64 µg/mL in the assay with Clostridioides difficile; more than 16 µg/mL in assay [6]; more than 16 µg/mL in assay [2]; more than 16 µg/mL in [7]. Also, the MIC in the assay on Staphylococcus aureus [8] is more than 16 µg/mL; in [3], more than 16 µg/mL; in the assay with Enterococcus faecium [9], more than 16 µg/mL; in the assay with Bacteroides fragilis it was more than 16 µg/mL; against Haemophilus influenzae, more than 16 µg/mL; against Streptococcus pyogenes [10], 8 µg/mL (≈ 20.4 µM). Further, the MIC in the assay with Staphylococcus aureus [11] was more than 16 µg/mL; in the assay with Acinetobacter baumannii, more than 16 µg/mL; against Streptococcus pyogenes [12], 16 µg/mL (≈ 40.8 µM); in the assay on Staphylococcus aureus [13] it was more than 16 µg/mL; with Enterococcus faecium [14], more than 16 µg/mL; with Escherichia coli [4], more than 16 µg/mL. Besides, the MIC in the assay with Staphylococcus aureus [15] is more than 16 µg/mL; in [16], more than 16 µg/mL; in the assay with Moraxella catarrhalis, more than 16 µg/mL; in the assay on Pseudomonas aeruginosa it was more than 16 µg/mL; against Streptococcus pyogenes [17], 8 µg/mL (≈ 20.4 µM); against Escherichia coli [5], more than 16 µg/mL.

`CN[C@H](CC(C)C)C(=O)N[C@H]1C(=O)N[C@@H](CC(N)=O)C(=O)N[C@H]2C(=O)N[C@H]3C(=O)N[C@H](C(=O)N[C@H](C(=O)O)c4cc(O)cc(O)c4-c4cc3ccc4O)[C@H](O)c3ccc(c(Cl)c3)Oc3cc2cc(c3O[C@@H]2O[C@H](CO)[C@@H](O)[C@H](O)[C@H]2O[C@H]2C[C@](C)(N)[C@H](O)[C@H](C)O2)Oc2ccc(cc2Cl)[C@H]1O` [VANCOMYCIN]: the MIC in the assay on Cutibacterium acnes is 0.25 µg/mL (≈ 0.173 µM); against Escherichia coli [1], more than 128 µg/mL; against Clostridioides difficile it was 0.5 µg/mL (≈ 0.345 µM); in assay [6] it was 2 µg/mL (≈ 1.38 µM); in assay [2], 128 µg/mL (≈ 88.3 µM); in assay [7], more than 128 µg/mL. The MIC in the assay on Staphylococcus aureus [8] was 8 µg/mL (≈ 5.52 µM); in assay [3], more than 128 µg/mL; in the assay on Enterococcus faecium [9], more than 128 µg/mL; against Bacteroides fragilis, 16 µg/mL (≈ 11 µM); against Haemophilus influenzae, more than 128 µg/mL; against Acinetobacter baumannii, 128 µg/mL (≈ 88.3 µM). For the same molecule, the MIC in the assay on Escherichia coli [4] is more than 128 µg/mL; against Staphylococcus aureus [15], 8 µg/mL (≈ 5.52 µM); in assay [16], 128 µg/mL (≈ 88.3 µM); against Moraxella catarrhalis it was 32 µg/mL (≈ 22.1 µM); in the assay on Pseudomonas aeruginosa it was 2 µg/mL (≈ 1.38 µM); with Escherichia coli [5] it was more than 128 µg/mL.

For `COc1cc2c(=O)c3cc4c(=O)c(OC)cc(=O)c4c(O)c3c(=O)c2c2c1C(=O)OC2`, the MIC entry (in the assay with Cutibacterium acnes; with Escherichia coli [1]; in the assay with Clostridioides difficile; in assay [6]; in assay [2]; in [7]) was “Active” in each case. Also, the MIC entry (with Staphylococcus aureus [8]; in [3]; in the assay with Enterococcus faecium [9]; in the assay on Bacteroides fragilis; with Haemophilus influenzae; with Streptococcus pyogenes [10]) was “Active” in each case. Besides, the MIC result with Staphylococcus aureus [11], in the assay on Acinetobacter baumannii, with Streptococcus pyogenes [12], with Staphylococcus aureus [13], with Enterococcus faecium [14] and in the assay on Escherichia coli [4] was “Active” throughout. Besides, the MIC result (in the assay on Staphylococcus aureus [15]; in assay [16]; in the assay on Moraxella catarrhalis; with Pseudomonas aeruginosa; in the assay with Streptococcus pyogenes [17]; in the assay on Escherichia coli [5]) was “Active” throughout.
